Test results: ChEMBL document CHEMBL5233208, “Optimization of P2Y12 Antagonist Ethyl 6-(4-((Benzylsulfonyl)carbamoyl)piperidin-1-yl)-5-cyano-2-methylnicotinate (AZD1283) Led to the Discovery of an Oral Antiplatelet Agent with Improved Druglike Properties” (J Med Chem, 2019)

Columns and labels:
Assay type in all cases: functional
Homo sapiens = species on record: Homo sapiens; test: Antiplatelet activity in human platelet-rich plasma assessed as inhibition of ADP-induced platelet aggregation by aggregometry
Summary of the method: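 Human PRP from healthy donors free of aspirin/NSAIDs for at least two weeks, drawn into ACD; PRP spun at 300 g for 10 min, PPP at 2000 g. Compound in 0.5% DMSO preincubated 2 min at 37 °C with stirring (900 rpm). Aggregation induced by 10 μM ADP (final) and followed optically for 5 min.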

Rattus norvegicus [1] = test: Antithrombotic activity in anesthetized Wistar rat model of tail-bleeding assessed as increase in bleeding time po administered as single dose measured at 1.5 hrs post dose
Summary of the method: (§1)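 Male rats (250–300 g, n = 10 per dose) acclimatized at least 7 days, then dosed by oral gavage. At 1.5 h, anesthetized with 2% pentobarbital i.p. at 50 mg/kg. Tail transected 4 mm from the tip and immersed in saline at 37 °C; bleeding ended when no blood appeared for 30 s. Bleeding time and blood loss weight recorded as mean ± SEM.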

Rattus norvegicus [2] = test: Antithrombotic activity in anesthetized Wistar rat model of FeCL3-induced carotid artery thrombosis assessed as reduction in thrombus weight po administered as single dose measured at 1.5 hrs post dose
Summary of the method: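 Compounds in 0.5% CMC-Na given to Wistar rats as a single oral gavage dose (10 mL/kg). Rats anesthetized with 2% pentobarbital i.p. at 50 mg/kg and kept on a heating pad. At 1.5 h post-dose, filter paper soaked in 20% FeCl3 applied to the isolated left carotid artery for 10 min; thrombus weight recorded. Mean ± SEM, n = 10.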

Rattus norvegicus [3] = test: Antithrombotic activity in anesthetized Wistar rat model of tail-bleeding assessed as increase in bleeding weight at […], po administered as single dose measured at 1.5 hrs post dose
Rattus norvegicus [4] = test: Antithrombotic activity in anesthetized Wistar rat model of tail-bleeding assessed as increase in bleeding weight at 5 mg/kg, po administered as single dose measured at 1.5 hrs post dose; summary of the method: as §1
Rattus norvegicus [5] = test: Antithrombotic activity in anesthetized Wistar rat model of tail-bleeding assessed as increase in bleeding weight at 10 mg/kg, po administered as single dose measured at 1.5 hrs post dose; summary of the method: as §1
Rattus norvegicus [6] = test: Antithrombotic activity in anesthetized Wistar rat model of tail-bleeding assessed as increase in bleeding weight at 20 mg/kg, po administered as single dose measured at 1.5 hrs post dose; summary of the method: as §1

| IC50 (Homo sapiens) [µM] | Structure (SMILES) | also measured |
| --- | --- | --- |
| 30.5 | N#Cc1cc2c(nc1N1CCC(C(=O)NS(=O)(=O)Cc3cc(Cl)cc(Cl)c3)CC1)COC2=O |  |
|  | COC(=O)[C@H](c1ccccc1Cl)N1CCc2sccc2C1 [CLOPIDOGREL] | ED100 (Rattus norvegicus [1]): 2.36 mg/kg; ED50 (Rattus norvegicus [2]): 7 mg/kg; Activity (Rattus norvegicus [3]): 0.44 g; Activity (Rattus norvegicus [4]): 0.7 g; Activity (Rattus norvegicus [5]): 1.2 g; Activity (Rattus norvegicus [6]): 1.99 g |
| 6.68 | CC1(C(=O)NS(=O)(=O)Cc2ccccc2)CCN(c2nc3c(cc2C#N)C(=O)OC3)CC1 |  |
| 8.9 | N#Cc1ccc(CS(=O)(=O)NC(=O)C2CCN(c3nc4c(cc3C#N)C(=O)OC4)CC2)cc1 |  |
| 37.1 | N#Cc1cc2c(nc1N1CCC(F)(C(=O)NS(=O)(=O)c3ccc(Cl)s3)CC1)COC2=O |  |
| 70.5 | N#Cc1cc2c(nc1N1CCC(C(=O)NS(=O)(=O)Cc3cccc(F)c3)CC1)COC2=O |  |
| > 300 | N#Cc1cc2c(nc1N1CCC(C(=O)NS(=O)(=O)Cc3ccccc3)CC1)CNC2=O |  |
| > 300 | CC1OC(=O)c2cc(C#N)c(N3CCC(C(=O)NS(=O)(=O)Cc4ccccc4)C3)nc21 (centres undefined) |  |
| 193 | N#Cc1cc2c(nc1N1CC(C(=O)NS(=O)(=O)c3ccc(Cl)s3)C1)COC2=O |  |
| 255 | N#Cc1cc2c(nc1N1CCC(C(=O)NS(=O)(=O)Cc3ccccc3)CC1)CCC(F)C2=O (centres undefined) |  |
| 3.5 | N#Cc1cc2c(nc1N1CCC(C(=O)NS(=O)(=O)Cc3ccc(F)cc3)CC1)COC2=O |  |
| 5.2 | N#Cc1cc2c(nc1N1CCC(C(=O)NS(=O)(=O)Cc3ccc(F)cc3F)CC1)COC2=O |  |
| > 300 | N#Cc1cc2c(nc1N1CC(C(=O)NS(=O)(=O)Cc3ccccc3)C1)COC2=O |  |
| > 300 | CC1OC(=O)c2cc(C#N)c(N3CCC(C(=O)NS(=O)(=O)c4ccc(Cl)s4)CC3)nc21 (centres undefined) |  |
| 117 | N#Cc1cc2c(nc1N1CCC(C(=O)NS(=O)(=O)Cc3ccccc3)CC1)CCCC2=O |  |
| 4.1 | N#Cc1cc2c(nc1N1CCC(C(=O)NS(=O)(=O)C3(c4ccccc4)CC3)CC1)COC2=O |  |
| 37.2 | N#Cc1cc2c(nc1N1CCC(F)(C(=O)NS(=O)(=O)Cc3ccc(Cl)cc3)CC1)COC2=O |  |
| 32.8 | Cc1ccc(CS(=O)(=O)NC(=O)C2(F)CCN(c3nc4c(cc3C#N)C(=O)OC4)CC2)cc1 |  |
| 4.42 | N#Cc1cc2c(nc1N1CCC(C(=O)NS(=O)(=O)Cc3ccc(Cl)cc3)CC1)COC2=O |  |
